Experimental data from article PMC5415879 (Molecular Pharmaceutics, 2017).
Where no end group is shown, it is not given here.

Legend:
Type in all cases: physicochemical
[1] = Particle morphology by atomic force microscopy; conditions: nanostructures immobilized on poly-L-lysine coated mica, room temperature
[2] = Critical aggregation concentration, Nile red assay; conditions: Nile red fluorescence (Ex550/Em635), PBS pH 7.4, 0.1 to 500 μg/mL, overnight incubation at room temperature; intersection of two linear fits
[3] = Particle morphology and size by transmission electron microscopy; conditions: 0.1 mg/mL in HEPES 10 mM, negative staining with 2% uranyl acetate
In short: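 Applies to peptide–pNIPAm self-assembled particles. Samples at 0.1 mg/mL in 10 mM HEPES are applied to prewarmed carbon-coated copper grids for 2 min, and excess liquid is blotted off with filter paper. Grids are negatively stained with 2% uranyl acetate for 45 s and dried 10 min at room temperature. Morphology and size are then read from TEM images.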

Row | Substance | particle diameter by AFM [1] [nm] | critical aggregation concentration (CAC) [2] | particle size by TEM [3]
1 | Ac-AAVVLLLWGQAEPDRAHYNIVTF [HPV-SA] | ~100 | ca. 15 μM | –
2 | HPV16 E7_43–57-poly(DMAm) [HPV-pDMAm] | – | – | no particles
3 | HPV16 E7_43–57-poly(NIPAm) [HPV-pNIPAm] | – | – | 20–80 nm
4 | OVA250–264-poly(NIPAm) [OVA-pNIPAm] | – | – | 20–80 nm
